Laboratory results taken from article PMC5548007 (European journal of medicinal chemistry, 2017).
Read-outs that look alike come from different tables or passages of the source.

Tests used:
[1] = test system: rats; assay: Acute in vivo toxicity in rats; conditions: oral 10 mg/kg
Outline: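 Male Sprague-Dawley rats (250–300 g), n = 4, dosed once by oral gavage at 10 mg/kg in 5% DMSO / 40% PEG 400 / 55% saline. Dosing was part of a pharmacokinetic study, with tail-vein blood drawn at 1, 3, 6 and 24 h. Time to death after oral dosing was recorded in hours.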

[2] = test system: PC-3 cells; assay: Cell cycle analysis by flow cytometry with propidium iodide staining; assay type: cell-based, human; conditions: for Cell cycle phase of arrest: PC-3, 28 at 5 μM, 46 at 4 μM
Outline: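 PC-3 cells were seeded at 200,000/well and allowed to attach for 3 h. They were treated with test compound at 4 or 5 μM, or DMSO vehicle, at 37 °C and harvested at 16 or 24 h, including floating cells. Cells were fixed in cold 80% ethanol for 30 min at 4 °C and RNase-treated for 30 min at 37 °C. Staining used propidium iodide (50 μg/mL stock) for 30 min, and DNA content was read by flow cytometry within 0.5–1 h.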

[3] = Metabolic profiling by liver microsome incubation; assay type: in vitro ADME, human; conditions: 37 °C, 60 min, NADPH; mono-hydroxylation products by HRMS
Outline: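 Pooled human liver microsomes in potassium phosphate buffer (pH 7.4) with NADPH solutions A and B were preincubated for 5 min at 37 °C. Test compound was added from a 10 mM stock and incubated for 60 min at 37 °C. Methanol stopped the reaction, and samples were centrifuged at 10,000 × g for 4 min at 4 °C. Supernatant was analysed by UHPLC with high-resolution mass spectrometry.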

[4] = Oral pharmacokinetic study in Sprague-Dawley rats; assay type: in vivo, rat; conditions: single oral dose 10 mg/kg
Outline: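 Male Sprague-Dawley rats (250–300 g, n = 4) received a single 10 mg/kg oral gavage in 5% DMSO/40% PEG 400/55% saline. Tail-vein blood was taken into EDTA at 1, 3, 6 and 24 h, and plasma was stored at −80 °C. Plasma was extracted with chloroform/methanol (2:1) using a 13C2,15N-tamoxifen internal standard. Quantitation was by UPLC–triple-quadrupole MS/MS with a water/acetonitrile 0.05% formic acid gradient.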

[5] = test system: three human prostate cancer cell lines; assay: Anti-proliferative potency across three prostate cancer cell lines; assay type: cell-based; conditions: read-out: IC50 range in three prostate cancer cell lines
Outline: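 Human prostate cancer cells were grown at 37 °C in 5% CO2: PC-3 and LNCaP in RPMI-1640, DU-145 in EMEM, each with 10% FBS and 1% penicillin/streptomycin. Cells were seeded at 3,200/well and exposed to test compound for 3 days, with DMSO as vehicle control. WST-1 reagent was added for 3 h at 37 °C and absorbance read at 430 nm. IC50 came from linear inhibition over ≥5 doses, averaged over triplicates.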

[6] = mice, single oral dose 1 mg/kg; cited from earlier work
[7] = test system: LNCaP cells; assay: WST-1 cell proliferation assay, LNCaP; assay type: cell-based; conditions: Homo sapiens, 72 h, read-out: IC50 LNCaP
Outline: (§1)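 PC-3 and LNCaP cells grown in RPMI-1640, DU145 in EMEM, each with 10% FBS and 1% penicillin/streptomycin at 37 °C, 5% CO2. Cells seeded at 3,200/well, then exposed 3 days to at least five doses of test compound, with DMSO as vehicle control. WST-1 reagent added for 3 h at 37 °C, absorbance read at 430 nm. IC50 taken from linear inhibition plot; mean ± SD of triplicates.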

[8] = test system: PC-3 cells; assay: WST-1 cell proliferation assay, PC-3; assay type: cell-based; conditions: Homo sapiens, PC-3, 72 h, read-out: IC50 PC-3
Outline: as §1

[9] = test system: DU145 cells; assay: WST-1 cell proliferation assay, DU145; assay type: cell-based; conditions: Homo sapiens, DU-145, 72 h, read-out: IC50 DU145
Outline: as §1

[10] = test system: PC-3 cells; conditions: cited from earlier work

Q: What does the source list for CCCn1ccnc1/C=C/C(=O)/C=C/c1nc2ccccc2n1CCC [Compd 46, (1E,4E)-1-(1-Propyl-1H-benzo[d]imidazole-2-yl)-5-(1-propyl-1H-imidazole-2-yl)penta-1,4-dien-3-one]?
A: Time to death after oral dosing [1]: about 48 hours; Cell cycle phase of arrest [2]: cell cycle arrest at the G0/G1 phase

Q: Which results are given for CCn1c(/C=C/C(=O)/C=C/c2sc(C)nc2C(F)(F)F)nc2ccccc21 [Compd 49, (1E,4E)-1-(1-Ethyl-1H-benzo[d]imidazol-2-yl)-5-(2-methyl-4-(trifluoromethyl)thiazol-5-yl)penta-1,4-dien-3-one]?
A: Acute in vivo toxicity (tolerability) [1]: without observed toxicity; Major metabolic products detected after microsomal incubation [3]: two major metabolic products

Q: With CCC(C)n1ccnc1/C=C/C(=O)/C=C/c1sc(C)nc1C(F)(F)F (stereo not drawn) [Compd 28, (1E,4E)-1-(1-(sec-Butyl)-1H-imidazol-2-yl)-5-(2-methyl-4-(trifluoromethyl)thiazol-5-yl)penta-1,4-dien-3-one] as the compound, how does the “Acute in vivo toxicity (tolerability)” value [1] read?
A: Its value is “without observed toxicity”.

Q: What about the “Lower cell population at G2 phase vs control, 16 h” value ([2]; 5 μM, 16 h) of the same compound?
A: Its value is 10%.

Q: What about the “Higher cell population at G0/G1 phase vs control, 24 h” value ([2]; 5 μM, 24 h) of the same compound?
A: Its value is 4%.

Q: What about the “Lower cell population at G2 phase vs control, 24 h” value ([2]; 5 μM, 24 h) of the same compound?
A: The value was 3%.

Q: What about the “Cell cycle phase of arrest” value [2] of the same compound?
A: Its value is “cell cycle arrest at the G0/G1 phase”.

Q: What about the “Major metabolic products detected after microsomal incubation” value [3] of the same compound?
A: The value was “three major metabolic products”.

Q: What about the “Peak plasma concentration in molar units” value [4] of the same compound?
A: Its value is 5.27 µM.

Q: Which “Time to death after oral dosing” value [1] does the source give for CC(C)n1c(/C=C/C(=O)/C=C/c2ccccn2)nc2ccccc21 [Compd 58, (1E,4E)-1-(1-Isopropyl-1H-benzo[d]imidazol-2-yl)-5-(pyridin-2-yl)penta-1,4-dien-3-one] here?
A: The value was ~72 h.

Q: What about the IC50 [5] of the same compound?
A: The IC50 was 0.03 to 0.12 µM.

Q: With COc1cc(/C=C/C(=O)CC(=O)/C=C/c2ccc(O)c(OC)c2)ccc1O [Curcumin] as the compound, how does the “Area under curve (AUC)” value [6] read?
A: The value was 2.85 ng·h/mL.

Q: What about the IC50 [7] of the same compound?
A: The IC50 was 13.6 ± 2.69 µM.

Q: And the IC50 [8]?
A: Its IC50 is 25.4 ± 2.15 µM.

Q: What about the IC50 [9] of the same compound?
A: Its IC50 is 26.2 ± 0.65 µM.

Q: What about the “Cell cycle phase of arrest” value [10] of the same compound?
A: The value was “G1/S phase”.
